Experimental findings from ChEMBL document CHEMBL1128172, “Structure-activity relationships of cyclic pentapeptide endothelin A receptor antagonists” (J Med Chem, 1995) are described below.

Broadly, the IC50 is the concentration that gives 50% inhibition. Lower therefore signals greater potency in that assay.

Tested on in one data set: not listed separately
Nature of the data set: Solubility in saline. The note with it: buffer. It counts as physicochemical. An outline of the steps: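 Measured on the sodium salts, dissolved in saline.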
The compound `CC(C)C[C@@H]1NC(=O)[C@@H](C(C)C)NC(=O)[C@@H]2CCCN2C(=O)[C@@H](CC(=O)O)NC(=O)[C@@H](Cc2c[nH]c3ccccc23)NC1=O` (single isomer, unassigned) showed an S above 1000 mg/mL.

The next data set addresses T1, Endothelin-1 receptor (Sus scrofa, UniProt Q29010).
T1 sequence (Q29010 whole entry): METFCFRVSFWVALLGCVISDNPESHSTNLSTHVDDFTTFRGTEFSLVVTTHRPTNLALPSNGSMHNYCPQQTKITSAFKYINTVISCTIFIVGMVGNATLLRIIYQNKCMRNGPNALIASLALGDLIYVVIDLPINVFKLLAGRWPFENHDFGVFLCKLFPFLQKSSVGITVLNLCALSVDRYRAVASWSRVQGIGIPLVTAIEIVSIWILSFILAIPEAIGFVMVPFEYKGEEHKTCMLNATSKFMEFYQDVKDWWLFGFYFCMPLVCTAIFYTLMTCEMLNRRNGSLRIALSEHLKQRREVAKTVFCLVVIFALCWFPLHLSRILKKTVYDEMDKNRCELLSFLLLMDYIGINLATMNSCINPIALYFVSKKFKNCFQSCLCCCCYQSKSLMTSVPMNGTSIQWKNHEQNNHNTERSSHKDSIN
Nature of the data set: The compound was tested for binding inhibitory activity against Endothelin A receptor from porcine aortic smooth muscle membranes.
Details: not given
`CC(C)C[C@@H]1NC(=O)[C@@H](C(C)C)NC(=O)CN(C)C(=O)[C@@H](CC(=O)O)NC(=O)[C@@H](Cc2c[nH]c3ccccc23)NC1=O` (single isomer, unassigned) gave an IC50 max of 32 nM.
As to `CC(C)C[C@@H]1NC(=O)[C@@H](C(C)C)NC(=O)[C@H](Cc2ccccc2)NC(=O)[C@@H](CC(=O)O)NC(=O)[C@@H](Cc2c[nH]c3ccccc23)NC1=O` (single isomer, unassigned), the IC50 max stood at 210 nM.
The same measure, in the same setting: the result for `CC(C)[C@H]1NC(=O)[C@H](C)NC(=O)[C@@H](CC(=O)O)NC(=O)[C@@H](Cc2c[nH]c3ccccc23)NC(=O)[C@H](CC2CCCCC2)NC1=O` (single isomer, unassigned) reads 5600 nM.
Still for that read-out and setting: then `CC(C)C[C@@H]1NC(=O)[C@@H](C)NC(=O)[C@@H]2CCCN2C(=O)[C@@H](CC(=O)O)NC(=O)[C@@H](Cc2c[nH]c3ccccc23)NC1=O` (single isomer, unassigned), with 260 nM; and `CC(C)C[C@@H]1NC(=O)[C@@H](C(C)C)NC(=O)[C@H](C)N(C)C(=O)[C@@H](CC(=O)O)NC(=O)[C@@H](Cc2c[nH]c3ccccc23)NC1=O` (single isomer, unassigned), with 34 nM.
Same read-out and setting: then `CC(C)C[C@@H]1NC(=O)[C@@H](C(C)C)NC(=O)[C@H](Cc2c[nH]c3ccccc23)NC(=O)[C@@H](CC(=O)O)NC(=O)[C@@H](Cc2c[nH]c3ccccc23)NC1=O` (single isomer, unassigned), with 150 nM.
In turn, `CCCC[C@H]1NC(=O)[C@@H]2CCCN2C(=O)[C@@H](CC(=O)O)NC(=O)[C@@H](Cc2c[nH]c3ccccc23)NC(=O)[C@H](CC(C)C)NC1=O` (single isomer, unassigned) showed an IC50 max of 120 nM.
On the same count and under the same terms, the result for `CC(C)C[C@@H]1NC(=O)[C@@H](C(C)C)NC(=O)[C@@H]2CCCN2C(=O)[C@@H](CC(=O)O)NC(=O)[C@@H](Cc2c[nH]c3ccccc23)NC1=O` (single isomer, unassigned) reads 22 nM.
In turn, `CC(C)C[C@@H]1NC(=O)[C@@H](C(C)C)NC(=O)CNC(=O)[C@@H](CC(=O)O)NC(=O)[C@@H](Cc2c[nH]c3ccccc23)NC1=O` (single isomer, unassigned) registered an IC50 max of 160 nM.
Take `CC(C)C[C@@H]1NC(=O)[C@@H](C(C)C)NC(=O)[C@H](CCCN)NC(=O)[C@@H](CC(=O)O)NC(=O)[C@@H](Cc2c[nH]c3ccccc23)NC1=O` (single isomer, unassigned): the IC50 max is on record as 250 nM.
On the same count and under the same terms, then `CC(C)[C@H]1NC(=O)[C@H](C)NC(=O)[C@@H](CC(=O)O)NC(=O)[C@@H](Cc2c[nH]c3ccccc23)NC(=O)[C@@H]2CCCN2C1=O` (single isomer, unassigned), with 8500 nM.
Same read-out and setting: then `CC(C)C[C@@H]1NC(=O)[C@@H](C(C)C)NC(=O)[C@@H]2CCCN2C(=O)[C@@H](CC(=O)O)NC(=O)[C@@H](Cc2cn(C(=O)OC(C)(C)C)c3ccccc23)NC1=O` (single isomer, unassigned), with 1500 nM; and `CC(C)C[C@@H]1NC(=O)[C@@H](C(C)C)NC(=O)[C@H](CCC(=O)O)NC(=O)[C@@H](CC(=O)O)NC(=O)[C@@H](Cc2c[nH]c3ccccc23)NC1=O` (single isomer, unassigned), with 140 nM.
`CC(C)C[C@@H]1NC(=O)[C@@H](C(C)C)NC(=O)[C@@H]2CSCN2C(=O)[C@@H](CC(=O)O)NC(=O)[C@@H](Cc2c[nH]c3ccccc23)NC1=O` (single isomer, unassigned) yielded an IC50 max of 20 nM.
Still for that read-out and setting: then `CC(C)C[C@@H]1NC(=O)[C@@H](C(C)C)NC(=O)[C@H](CS)NC(=O)[C@@H](CC(=O)O)NC(=O)[C@@H](Cc2c[nH]c3ccccc23)NC1=O` (single isomer, unassigned), with 240 nM.
As for `CC(C)C[C@@H]1NC(=O)[C@@H](C(C)C)NC(=O)[C@@H]2CCCN2C(=O)[C@@H](CC(=O)O)NC(=O)[C@@H](Cc2c[nH]cn2)NC1=O` (single isomer, unassigned), the IC50 max is reported as above 100000 nM.
Still for that read-out and setting: the result for `CC(C)[C@H]1NC(=O)[C@H](CC(=O)O)NC(=O)[C@@H](CC(=O)O)NC(=O)[C@@H](Cc2c[nH]c3ccccc23)NC(=O)[C@H](C)NC1=O` (single isomer, unassigned) reads 2800 nM.
Compound `CC(C)C[C@@H]1NC(=O)[C@@H](C(C)C)NC(=O)[C@H](CS(=O)(=O)O)NC(=O)[C@@H](CC(=O)O)NC(=O)[C@@H](Cc2c[nH]c3ccccc23)NC1=O` (single isomer, unassigned) displayed an IC50 max of 140 nM.
On the same count and under the same terms, the result for `CCCC[C@@H]1NC(=O)[C@@H](C(C)C)NC(=O)[C@@H]2CCCN2C(=O)[C@@H](CC(=O)O)NC(=O)[C@@H](Cc2c[nH]c3ccccc23)NC1=O` (single isomer, unassigned) reads 62 nM; that for `CC(C)C[C@@H]1NC(=O)[C@@H](C(C)C)NC(=O)[C@@H]2CCCN2C(=O)[C@@H](CCO)NC(=O)[C@@H](Cc2c[nH]c3ccccc23)NC1=O` (single isomer, unassigned), 1700 nM.
On the same count and under the same terms, the result for `CC(C)C[C@@H]1NC(=O)[C@@H](C(C)C)NC(=O)[C@@H]2CCCN2C(=O)[C@@H](CC(=O)O)NC(=O)[C@@H](Cc2ccccc2)NC1=O` (single isomer, unassigned) reads above 100000 nM.
`CC(C)C[C@@H]1NC(=O)[C@@H](C(C)(C)S)NC(=O)[C@@H]2CCCN2C(=O)[C@@H](CC(=O)O)NC(=O)[C@@H](Cc2c[nH]c3ccccc23)NC1=O` (single isomer, unassigned) displayed an IC50 max of 49 nM.
In the case of `CC(C)C[C@@H]1NC(=O)[C@@H](C(C)C)NC(=O)[C@H]([C@@H](C)O)NC(=O)[C@@H](CC(=O)O)NC(=O)[C@@H](Cc2c[nH]c3ccccc23)NC1=O` (stereo in doubt), the IC50 max is listed as 270 nM.
On the same count and under the same terms, the result for `CC[C@H](C)[C@@H]1NC(=O)[C@@H](C(C)C)NC(=O)[C@@H]2CCCN2C(=O)[C@@H](CC(=O)O)NC(=O)[C@@H](Cc2c[nH]c3ccccc23)NC1=O` (stereo in doubt) reads 230 nM.

For another data set, the target named is T2, Endothelin-1 receptor (Homo sapiens, UniProt P25101).
T2 sequence (P25101 whole entry): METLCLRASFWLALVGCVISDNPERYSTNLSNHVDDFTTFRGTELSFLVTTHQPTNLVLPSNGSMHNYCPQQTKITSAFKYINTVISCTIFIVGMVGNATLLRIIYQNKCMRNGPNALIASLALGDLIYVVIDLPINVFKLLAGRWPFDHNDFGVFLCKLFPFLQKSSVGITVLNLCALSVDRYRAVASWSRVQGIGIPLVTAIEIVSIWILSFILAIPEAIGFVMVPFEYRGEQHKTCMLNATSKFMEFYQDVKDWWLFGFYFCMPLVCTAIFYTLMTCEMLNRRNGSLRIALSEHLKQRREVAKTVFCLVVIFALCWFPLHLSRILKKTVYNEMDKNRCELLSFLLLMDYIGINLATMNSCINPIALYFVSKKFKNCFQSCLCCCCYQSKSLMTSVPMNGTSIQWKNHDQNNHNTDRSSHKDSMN
The data set is described as follows: Inhibitory effect against Human Endothelin A receptor.
Details: not given
In outline: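 Competition binding of 12 pM [125I]ET-1 to membranes from human neuroblastoma SK-N-MC cells (ETA) or Girardi heart cells (ETB), with increasing test compound, in 50 mM Tris/HCl pH 7.4 with protease inhibitors, 1 mM EDTA and 0.3% BSA. Incubated 4 h at 25 °C, filtered, washed, gamma-counted. Nonspecific binding defined with 0.2 μM ET-1. Values are the average of two independent experiments.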
In turn, `CC(C)C[C@@H]1NC(=O)[C@@H](C(C)C)NC(=O)[C@@H]2CCCN2C(=O)[C@@H](CC(=O)O)NC(=O)[C@@H](Cc2c[nH]c3ccccc23)NC1=O` (single isomer, unassigned) displayed an IC50 of 8.3 nM.

For the next data set, the species on record is Sus scrofa. Nature of the data set: Anti vasoconstriction activity was evaluated in isolated porcine coronary arteries. It counts as functional. The note with it: read-out: pA2 (converted).
Consider `CC(C)C[C@@H]1NC(=O)[C@@H](C(C)C)NC(=O)[C@@H]2CCCN2C(=O)[C@@H](CC(=O)O)NC(=O)[C@@H](Cc2c[nH]c3ccccc23)NC1=O` (single isomer, unassigned), for which the Kb was 39.8 nM.
